# M4 antag: human M4 muscarinic receptor antagonists, primary screen, CHO cells, Fluo-8 calcium fluorescence | CHO-hM4 cells, ACh EC80 | 0.73% of 360,000 active | AID 624125, 2012 | inhibition, % at 3 µM | Muscarinic acetylcholine receptor M4 (Homo sapiens), P08173;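 active = inhibition above its plate's cutoff, the mean inhibition of sample wells plus 3 SD, cut at about 27% in these data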;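 also: 0% = acetylcholine EC80 with DMSO and 100% = DMSO without agonist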
# M4 ag: human M4 muscarinic receptor agonists, primary screen, CHO-K1 cells, Fluo-8 calcium fluorescence | activation, % at 3 µM | 0.14% of 360,000 active | Muscarinic acetylcholine receptor M4 (Homo sapiens), P08173 | CHO-K1 hM4/Gqi5; vehicle 0%, full acetylcholine response 100%;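 active = activation above the run mean over all test wells plus 3 SD, cut at about 32% in these data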;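 also: peak over basal fluorescence ratio per well then scaled between controls; 0% = DMSO wells and 100% = acetylcholine at EC100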
# CHRM4 PAM: human M4 muscarinic receptor positive allosteric modulators, primary screen, CHO-K1 cells, Fluo-8 calcium fluorescence; Muscarinic acetylcholine receptor M4 (Homo sapiens), P08173; CHO-K1 hM4/Gqi5, ACh EC20; 0% = ACh EC20, 100% = maximal ACh; activation, % at 3 µM; 0.4% of 360,000 active;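 active = activation above its plate's cutoff, the mean activation of sample wells plus 3 SD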
# M5 ag: human M5 muscarinic receptor agonists, primary screen, CHO-K1 cells, Fluo-8 calcium fluorescence. CHO-K1 hM5 cells; 0% DMSO wells, 100% maximal acetylcholine response. Muscarinic acetylcholine receptor M5 (Homo sapiens), P08912. activation, % at 3 µM. 0.19% of 360,000 active. AID 624037, 2012;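 active = activation above the run's mean over test compounds plus 3 SD, cut at about 23% in these data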;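 also: signal is peak over basal fluorescence ratio across the kinetic read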
# Target sequence (P08912 whole entry, looked up): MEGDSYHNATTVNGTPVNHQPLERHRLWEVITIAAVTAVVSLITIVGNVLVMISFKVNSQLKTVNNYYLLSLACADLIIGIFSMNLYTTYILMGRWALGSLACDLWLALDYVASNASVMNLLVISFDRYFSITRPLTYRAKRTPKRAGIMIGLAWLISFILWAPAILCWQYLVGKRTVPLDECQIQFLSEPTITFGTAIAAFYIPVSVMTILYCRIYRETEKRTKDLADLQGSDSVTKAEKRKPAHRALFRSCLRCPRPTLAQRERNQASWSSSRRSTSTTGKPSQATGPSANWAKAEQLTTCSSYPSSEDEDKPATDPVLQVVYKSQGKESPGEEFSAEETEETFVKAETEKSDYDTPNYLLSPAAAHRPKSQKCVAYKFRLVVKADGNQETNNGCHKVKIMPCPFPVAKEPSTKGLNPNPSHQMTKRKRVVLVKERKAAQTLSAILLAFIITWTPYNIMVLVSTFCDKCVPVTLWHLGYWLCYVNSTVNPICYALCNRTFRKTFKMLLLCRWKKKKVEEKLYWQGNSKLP
# M5 antag: human M5 muscarinic receptor antagonists, primary screen, CHO cells, Fluo-8 calcium fluorescence; CHO-hM5 cells, ACh EC80; inhibition, % at 3 µM; 0.59% of 360,000 active; AID 624040, 2012;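 active = inhibition above a per-plate cutoff, the mean of that plate's test compounds plus 3 SD, cut at about 27% in these data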;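 also: 0% = acetylcholine EC80 with DMSO and 100% = DMSO without agonist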
# M5 PAM: human M5 muscarinic receptor positive allosteric modulators, primary screen, CHO-K1 cells, Fluo-8 calcium fluorescence; Muscarinic acetylcholine receptor M5 (Homo sapiens), P08912; CHO-K1 hM5, ACh EC20 PAM; 0% = ACh EC20, 100% = ACh EC100; activation, % at 3 µM; 0.3% of 360,000 active; AID 624038, 2012;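 active = activation above the run cutoff, the mean activation of all test compounds plus 3 SD, cut at about 18% in these data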
#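 System: CHO-K1 cell line with stable human muscarinic M5 receptor expression | Also added: EC20 acetylcholine as agonist stimulus | Compound: One concentration, 3 µM final (nominal) | Timing: Fluo-8 loading 80 min at 37 °C plus 30 min room temperature | Measured by: Fluo-8 calcium dye fluorescence, kinetic read | Read-out basis: % activation, ACh-normalized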
# * marks the source's active call; other numbers are inactive results. Compounds with a hit are over-represented: about 1.8% of the library has one in this group of screens.
SMILES,M4 antag,M4 ag,CHRM4 PAM,M5 ag,M5 antag,M5 PAM
CN1C(=O)C(O)(CC(=O)c2ccncc2)c2ccccc21 (stereo not given),-9,2,19*,-1,-6,17
Cc1ccc(CSCC(=O)Nc2cc(S(=O)(=O)N3CCOCC3)ccc2OCC(F)(F)F)cc1,-2,3,6,-9,16,-17
O=C(NCCc1cccc(Cl)c1)c1ccc(OC2CCN(Cc3ccccn3)CC2)cc1,16,8,-14,-6,14,-5
COc1ccccc1Nc1nn2c(=O)c3ccc(C(=O)N4CCCC(C)C4)cc3nc2s1 (stereo not given),-21,10,-9,-2,-5,-9
CC(C)(c1ccccc1)c1ccc(OCc2ccc(C(=O)O)o2)cc1,2,1,0,4,4,0
CC1C(O)=C(c2ccccc2)P(=O)(Cc2ccccc2)C1C (stereo not given),9,1,-2,-1,-4,-6
O=C(Nc1nc(-c2ccc(F)c(F)c2)cs1)c1cc([N+](=O)[O-])ccc1N1CCOCC1,-2,0,7,0,3,-2
COc1cc(NC(=O)c2cc(Cl)nnc2Cl)cc(OC)c1OC,0,1,-2,0,0,0
CCC(=O)N1CCN(c2ccccc2NC(=O)COc2cc(C)ccc2C(C)C)CC1,16,6,-29,0,27*,-14
CN(C)CC#CCC(O)(c1ccccc1)c1ccccc1,24,0,-50,-19,24,-31
O=C(Nc1ccc(Br)c(C(F)(F)F)c1)c1ccc(C(F)(F)F)cc1,34*,10,-18,-4,31*,-34
CC(C)Cc1nnc(NC(=O)CN2C(=O)NC3(CCCC3)C2=O)s1,-7,-1,-5,-3,-6,2
C=CCN(CC=C)C(=O)C1c2ccccc2Oc2ccccc21,-4,-2,5,-2,-2,-1
NC(=O)COC(=O)CC12CC3CC(CC(C3)C1)C2,6,0,-3,-2,4,3
C=CCNC(=O)c1cnn(-c2ccccc2)c1-c1ccccc1,-16,3,-3,-3,-1,1
COc1ccc(Cc2n[nH]c(=S)n2NC(=O)Nc2ccc(Cl)c(Cl)c2)cc1,23,14,-34,6,30*,-24
O=C1NC[C@H](CCCCN2C[C@H](Cc3ccccc3)N(CCc3ccc(O)cc3)C(=O)C2=O)N(CCC2CCCCC2)C1=O,-1,-1,2,-7,1,2
COc1cc2c(cc1NC(=O)CN1C(=O)NC3(CCc4ccccc43)C1=O)oc1ccccc12 (stereo not given),38*,12,3,-1,7,-6
N#C/C(=C/c1ccc(N2CCCCCC2)o1)c1ccc(Cl)cc1,27*,3,-12,6,2,7
Cc1ccccc1N1CCN(CCCN2C(=O)CC(=C(c3ccccc3)c3ccccc3)C2=O)CC1,38*,-3,-17,-9,-1,-14
COCCNC(=O)C1(C)CCCN(Cc2cc(-c3ccccc3)nn2C)C1 (stereo not given),1,3,4,1,6,-1
CCN(CC(=O)Nc1ccc(OC)cc1)C(=O)c1cc(S(=O)(=O)N2CCOCC2)ccc1N1CCCC1,-6,6,5,-1,4,-3
CN(C)c1ccc(C(=O)OCC(=O)NC2CCCCC2)cc1,-16,2,1,1,-15,35*
CCOC(=O)c1[nH]cnc1C(=O)N1CCN(C(=O)OC(C)(C)C)CC1,-9,1,24*,-3,-10,9
COc1ccc(OC)c(NC(=O)Nc2nnc([C@@H]3O[C@H](CO)[C@@H](O)[C@H]3O)s2)c1,-2,1,-3,0,10,0
SMILES,M4 antag,M4 ag,CHRM4 PAM,M5 ag,M5 antag,M5 PAM
COc1ccc(-c2nnc(SCC(=O)Nc3ccc(C(=O)O)cc3)n2-c2ccc(Cl)cc2)cc1,-9,0,13*,-1,0,-3
CCC1CCCCN1C(=O)CSc1nc2ncccc2[nH]1 (stereo not given),-2,2,4,0,1,3
CC1(NC(=O)CC(c2ccccc2)(c2ccccc2)c2ccccc2)CCN(CCCc2ccccc2)C1=O (stereo not given),-2,1,3,-3,1,-11
O=C(CSc1nnnn1-c1cccc(F)c1)NC1CC1,0,0,4,1,3,19*
O=C(C(=Cc1ccc(F)cc1)C(=O)c1ccccc1)c1ccccc1,2,-3,-1,0,6,8
CCOc1ccc(CC(C(=O)NN)C(=O)NN)cc1CN(C)C,-22,-1,19*,-1,-9,3
CCOc1ccc2nc(NC(=O)Nc3ccccc3)sc2c1,5,5,-5,-1,2,-6
CCc1cccc(N(C(=O)c2csnn2)C(C(=O)NC2CCCC2)c2cccnc2)c1 (stereo not given),-12,2,11,-3,21,-5
Cc1ccccc1NC(=O)CSc1[nH]c(=O)cc(C)c1C#N,-1,3,-2,5,-3,3
CCOc1cc(CNCCc2ccc(S(N)(=O)=O)cc2)ccc1OCc1ccccc1,19,20,-20,-4,13,-16
CC(C)(C)C1CCC(CN2C(Nc3ccccc3)=NC[C@@H]2Cc2ccccc2)CC1 (stereo not given in full),50*,23,-14,-1,28*,-20
CN(C)S(=O)(=O)c1ccc(C(=O)Nc2ccc(CN3CCCC3)cc2)cc1,69*,1,-18,-7,6,-8
CCN(CC)Cc1ccccc1Sc1ccccc1,53*,0,-17,-9,99*,-18
CC(C)NS(=O)(=O)c1cccc2nsnc12,11,2,27*,0,3,0
CC1CC(C)CN(S(=O)(=O)c2ccc(NC(=O)[C@@H]3CCCN3C(=O)c3cccs3)cc2)C1 (stereo not given in full),28*,-1,-6,-8,3,-22
Cc1nnc(SCC(=O)NNC(=O)COc2ccc(Cl)cc2)n1C,-20,2,10,-3,-14,13
Cc1cc(C)n(C(=O)c2c([N+](=O)[O-])c(C)nn2C)n1,9,-1,-8,-1,12,-3
O=C(COC(=O)C1COc2ccccc2O1)NC(=O)Nc1ccc2c(c1)OCCO2 (stereo not given),0,2,23*,0,0,1
